Laboratory results: ChEMBL document CHEMBL1143407, “In vivo efficacy and pharmacokinetics of voriconazole in an animal model of dermatophytosis” (Antimicrob Agents Chemother, 2007)
≈ marks a conversion by molar mass, not a printed value.

Key:
Microsporum canis [1] = assay: Antimicrobial activity against Microsporum canis; format: functional
Outline: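 MIC was determined by CLSI M38-A broth dilution, modified to use 10⁵ CFU/ml inoculum and 10 days incubation at 25°C. The organism was a clinical M. canis isolate, tested in triplicate.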

[2] = Cmax in guinea pig whole blood at 20 mg/kg/day, po after 3 hrs; format: ADME, organism-based, Cavia porcellus; design: dose 20 mg/kg/day, route oral
Outline: (§1)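 Day 14: three infected guinea pigs received the twelfth 20 mg/kg oral gavage dose. Whole blood was drawn from the eye vein hourly from 1 h. 3-mm full-thickness punch biopsies were taken hourly from the lesion margin over 3 h. Blood was precipitated with acetonitrile. Biopsies were extracted 6 h in acetonitrile-ammonium phosphate with freeze-thaw cycles. Total drug was measured by isocratic RP-18 HPLC (LLOQ 0.2 μg/ml).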

Microsporum canis [3] = assay: Antifungal activity against Microsporum canis infected in guinea pig dermatophytosis model assessed as colony count per specimen at 20 mg/kg/day, po administered 12 days measured after 14 days; format: functional
Outline: (§2)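 Female guinea pigs (418 to 482 g) were inoculated on shaved skin with M. canis clinical-isolate microconidia at about 8 × 10⁵ conidia/ml. Oral solution was given by gavage at 20 mg/kg/day on days 3 to 14; controls were untreated (n = 8 per group). Skin scrapings were cultured on SAB with cycloheximide/chloramphenicol for 28 days and CFU per specimen counted. Groups were compared by Wilcoxon two-sample test.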

[4] = Cmax in guinea pig interstitial fluid at 20 mg/kg/day, po after 3 hrs; format: ADME, organism-based, Cavia porcellus; design: dose 20 mg/kg/day, route oral
Outline: (§3)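 Day 14: the first three treated guinea pigs, infected and dosed as above, were studied under anesthesia. Dermal microdialysis catheters were placed in normal and inoculated skin and perfused with isotonic NaCl at 1 μl/min. Probes were calibrated beforehand by retrodialysis (5 and 10 μg/ml). Dialysates were collected every 30 min for 3 h after the twelfth 20 mg/kg oral dose. Unbound level = 100 × C_dialysate/RR, by isocratic RP-18 HPLC.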

[5] = Cmin in guinea pig whole blood at 20 mg/kg/day, po after 3 hrs; format: ADME, organism-based, Cavia porcellus; design: route oral; conditions: read-out: Cmin; outline: as §1
Microsporum canis [6] = assay: Antifungal activity against Microsporum canis infected in guinea pig dermatophytosis model assessed as colony count per specimen at 20 mg/kg/day, po administered 12 days measured after 17 days; format: functional; outline: as §2
[7] = Cmax in guinea pig skin biopsy specimen at 20 mg/kg/day, po after 3 hrs; format: ADME, organism-based, Cavia porcellus, Zone of skin; design: dose 20 mg/kg/day, route oral; outline: as §1
Paraphyton cookei = assay: Antimicrobial activity against Microsporum cookei; format: functional
Microsporum canis [8] = assay: Antifungal activity against Microsporum canis infected in guinea pig dermatophytosis model assessed as colony count per specimen at 20 mg/kg/day, po after 7 days; format: functional; outline: as §2
Microsporum audouinii = assay: Antimicrobial activity against Microsporum audouinii; format: functional
[9] = Cmin in guinea pig skin biopsy specimen at 20 mg/kg/day, po after 3 hrs; format: ADME, organism-based, Cavia porcellus, Zone of skin; design: route oral; conditions: read-out: Cmin; outline: as §1
[10] = Drug level in guinea pig whole blood at 20 mg/kg/day, po after 3 hrs; format: ADME, organism-based, Cavia porcellus; design: route oral; conditions: read-out: Drug uptake; outline: as §1
Nannizzia gypsea = assay: Antimicrobial activity against Microsporum gypseum; format: functional
Microsporum distortum = assay: Antimicrobial activity against Microsporum distortum; format: functional
Nannizzia nana = assay: Antimicrobial activity against Microsporum nanum; format: functional
[11] = Drug level in guinea pig interstitial fluid at 20 mg/kg/day, po after 3 hrs; format: ADME, organism-based, Cavia porcellus; design: route oral; conditions: read-out: Drug uptake; outline: as §3
Microsporum canis [12] = assay: Antifungal activity against Microsporum canis infected in guinea pig dermatophytosis model assessed as colony count per specimen at 20 mg/kg/day, po after 3 days; format: functional; outline: as §2
[13] = Cmax in guinea pig skin at 20 mg/kg/day, po after 3 hrs; format: ADME, organism-based, Cavia porcellus, Zone of skin; design: dose 20 mg/kg/day, route oral; outline: as §1
[14] = Drug level in guinea pig skin biopsy specimen at 20 mg/kg/day, po after 3 hrs; format: ADME, organism-based, Cavia porcellus, Zone of skin; design: route oral; conditions: read-out: Drug uptake; outline: as §1

Compound: C[C@@H](c1ncncc1F)[C@](O)(Cn1cncn1)c1ccc(F)cc1F [VORICONAZOLE]
- MIC (Microsporum canis [1]): 0.25 µg/mL (≈ 0.716 µM)
- Cmax [2]: 7700 ng/mL
- Activity (Microsporum canis [3]): 0.3
- Cmax [4]: 2000 ng/mL
- concentration at 3 h [5]: 4000 ng/mL
- Activity (Microsporum canis [6]): 0.2
- Cmax [7]: 35900 ng/g
- MIC (Paraphyton cookei): 0.01 µg/mL (≈ 0.0286 µM)
- Activity (Microsporum canis [8]): 4.1
- MIC (Microsporum audouinii): 0.01 µg/mL (≈ 0.0286 µM)
- concentration at 3 h [9]: 9100 ng/g
- concentration at 3 h [10]: 6300 ng/mL
- MIC (Nannizzia gypsea): 0.01 µg/mL (≈ 0.0286 µM)
- MIC (Microsporum distortum): 0.01 µg/mL (≈ 0.0286 µM)
- MIC (Nannizzia nana): 0.01 µg/mL (≈ 0.0286 µM)
- concentration at 3 h [11]: 1400 ng/mL
- Activity (Microsporum canis [12]): 6.4
- Cmax [13]: 28100 ng/g
- concentration at 3 h [14]: 18300 ng/g
